According to ChEMBL document CHEMBL1240409, “Design, synthesis and evaluation of (E)-alpha-benzylthio chalcones as novel inhibitors of BCR-ABL kinase” (Bioorg Med Chem, 2010):

Columns and labels:
[1] = system: K562; assay: Growth inhibition of human K562 cells expressing p210Bcr/Abl after 96 hrs by trypan blue exclusion assay; format: functional, cell-based; details: K562, 96 h
Procedure, shortened: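 K562 cells were kept in RPMI with 10% FBS and penicillin–streptomycin at 37 °C under 5% CO2. Cells were seeded at 1 × 10^5 cells/mL with a range of compound concentrations, using DMSO as the negative control. After 96 h, viability was counted by Trypan blue exclusion and expressed as percent of DMSO control to derive GI50.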

[2] = system: DU-145; assay: Growth inhibition of human DU145 cells after 96 hrs by trypan blue exclusion assay; format: functional; details: DU-145, 96 h

| Compound | GI50 [1] [µM] | GI50 [2] [µM] |
| --- | --- | --- |
| Cc1ccc(S(=O)(=O)/C(=C/c2c[nH]c3ccccc23)C(=O)c2ccc(Br)cc2)cc1 | 10 | 10 |
| Cc1ccc(CS/C(=C/c2ccc(F)c(C)c2)C(=O)c2ccc(Cl)cc2)cc1 | 10 | 25 |
| O=C(/C(=C\c1ccc(F)c([N+](=O)[O-])c1)S(=O)(=O)c1ccc(Br)cc1)c1ccc(Br)cc1 | 10 | 25 |
| COc1ccccc1/C=C(/SCc1ccccc1F)C(=O)c1ccc(Cl)cc1 | 1 | 10 |
| COc1ccc(S(=O)(=O)/C(=C/c2ccccc2OCc2ccccc2)C(=O)c2ccc(Cl)cc2)cc1 | 1 | 1 |
| COc1ccc(/C=C(/SCc2ccc(Cl)cc2)C(=O)c2ccc(Cl)cc2)cc1 | 1 | 10 |
| CCOc1ccc(/C=C(\C(=O)c2ccc(Cl)cc2)S(=O)(=O)Cc2ccccc2Cl)cc1OC | 1 | 10 |
| O=C(/C(=C\c1c[nH]c2ccccc12)S(=O)(=O)c1ccc(Br)cc1)c1ccc(Br)cc1 | 25 | 25 |
| COc1ccc(C(=O)/C(=C\c2ccc(Cl)cc2)Sc2ccc(F)cc2)cc1 | > 100 | > 100 |
| COc1ccc(/C=C(/Sc2ccc(C)cc2)C(=O)c2ccc(Br)cc2)cc1 | 10 | 50 |
| CN(C)c1ccc(/C=C(/SCc2ccccc2Cl)C(=O)c2ccc(Cl)cc2)cc1 | 50 | > 100 |
| O=C(/C(=C\c1cc(Cl)cc(Cl)c1Cl)SCc1ccc(Cl)cc1)c1ccc(Br)cc1 | 1 | 1 |
| COc1ccc(S(=O)(=O)/C(=C/c2ccc(C)s2)C(=O)c2ccc(Cl)cc2)cc1 | 10 | 25 |
| Cc1ccc(S(=O)(=O)/C(=C/c2ccc(Cl)cc2)C(=O)c2ccc(Cl)cc2)cc1 | 1 | 1 |
| O=C(C(=Cc1ccc(I)cc1)S(=O)(=O)Cc1ccc(I)cc1)c1ccc(I)cc1 | > 50 | 50 |
| CN(C)c1ccc(/C=C(/SCc2ccc(F)cc2)C(=O)c2ccc(Cl)cc2)cc1 | 1 | 50 |
| Cc1ccc(CS(=O)(=O)/C(=C/c2c(O)cc(O)cc2O)C(=O)c2ccc(Cl)cc2)cc1 | > 100 | > 100 |
| O=C(/C(=C\c1ccc(O)c([N+](=O)[O-])c1)Sc1c(F)c(F)c(F)c(F)c1F)c1ccc(Br)cc1 | 10 | 10 |
| COc1ccc(/C=C(\C(=O)c2ccc(Br)cc2)S(=O)(=O)c2ccc(Br)cc2)cc1 | 10 | 25 |
| Cc1cc(C)cc(/C=C(\C(=O)c2ccc(Cl)cc2)S(=O)(=O)c2ccc(Br)cc2)c1 | 10 | 10 |
| O=C(/C(=C\c1ccc(Br)cc1)Sc1ccc(Br)cc1)c1ccc(Cl)cc1 | 1 | 1 |
| O=C(/C(=C\c1c[nH]c2ccc(Cl)cc12)SCc1ccc(F)cc1)c1ccc(Br)cc1 | 1 | 1 |
| COc1ccc(/C=C(\C(=O)c2ccc(Cl)cc2)S(=O)(=O)c2ccc(Br)cc2)cc1 | 10 | 10 |
| COc1ccc(/C=C(/Sc2ccc(C)cc2)C(=O)c2ccc(Cl)cc2)cc1 | 1 | 1 |
| Cc1ccc(S/C(=C/c2ccc(N(C)C)cc2)C(=O)c2ccc(Br)cc2)cc1 | 50 | > 100 |
| COc1ccccc1/C=C(/Sc1ccc(C)cc1)C(=O)c1ccc(Br)cc1 | 1 | 9 |

| Compound | GI50 [1] [µM] | GI50 [2] [µM] |
| --- | --- | --- |
| Cc1ccc(C)c(/C=C(/SCc2ccc(F)cc2)C(=O)c2ccc(Br)cc2)c1 | 50 | 1 |
| Cc1ccc(S/C(=C/c2sccc2C)C(=O)c2ccc(Br)cc2)cc1 | 50 | 50 |
| CCOc1ccc(/C=C(\C(=O)c2ccc(Cl)cc2)S(=O)(=O)Cc2ccc(F)cc2)cc1OC | 25 | 50 |
| Cc1ccc(CS(=O)(=O)/C(=C/c2cc(C)cc(C)c2)C(=O)c2ccc(Cl)cc2)cc1 | 10 | 10 |
| COc1ccc(/C=C(/SCc2ccc(Cl)cc2)C(=O)c2ccc(Br)cc2)cc1 | 1 | 10 |
| COc1ccc(/C=C(/Sc2ccc(Br)cc2)C(=O)c2ccc(Br)cc2)c(F)c1 | 1 | 20 |
| O=C(/C(=C\c1ccc(Cl)cc1)Sc1ccc(Br)cc1)c1ccc(Br)cc1 | 1 | 1 |
| Cc1ccc(S(=O)(=O)/C(=C/c2sccc2C)C(=O)c2ccc(Cl)cc2)cc1 | 10 | 10 |
| O=C(/C(=C/c1ccc(Cl)cc1)Cc1ccc(Cl)c(Cl)c1)c1ccc(Cl)cc1Cl | 1 | 1 |
| Cc1ccc(CS/C(=C/c2c[nH]c3ccc(Cl)cc23)C(=O)c2ccc(Cl)cc2)cc1 | 1 | 1 |
| O=C(O)c1ccc(C(=O)/C(=C\c2ccc(O)c([N+](=O)[O-])c2)SCc2ccc(F)cc2)cc1 | 50 | > 100 |
| Cc1ccc(S/C(=C/c2c[nH]c3ccc(Cl)cc23)C(=O)c2ccc(Br)cc2)cc1 | 1 | 1 |
| Cc1ccsc1/C=C(/SCc1ccc(F)cc1)C(=O)c1ccc(Br)cc1 | > 100 | 50 |
| Cc1ccc(CS/C(=C/c2ccccc2OCc2ccccc2)C(=O)c2ccc(Cl)cc2)cc1 | 1 | 1 |
| O=C(/C(=C\c1ccccc1O)Sc1ccccc1Br)c1ccc(Br)cc1 | 50 | 50 |
| Cc1cc(F)ccc1/C=C(/SCc1ccc(F)cc1)C(=O)c1ccc(Br)cc1 | 10 | 10 |
| Cc1ccc(S/C(=C/c2ccc(Cl)c(Cl)c2)C(=O)c2ccc(Br)cc2)cc1 | 50 | 50 |
| O=C(/C(=C\c1ccc(O)cc1)SCc1ccc(Cl)cc1)c1ccc(Br)cc1 | 1 | 10 |
| Cc1ccc(/C=C(\C(=O)c2ccc(Br)cc2)S(=O)(=O)Cc2ccc(F)cc2)s1 | 1 | 1 |
| Cc1ccc(S/C(=C/c2c[nH]c3ccc(Cl)cc23)C(=O)c2ccc(Cl)cc2)cc1 | 1 | 1 |
| Cc1ccc(S(=O)(=O)/C(=C/c2ccc(O)c([N+](=O)[O-])c2)C(=O)c2ccc(Cl)cc2)cc1 | 25 | 25 |
| CCOc1ccc(/C=C(/SCc2ccc(F)cc2)C(=O)c2ccc(Br)cc2)cc1OC | 1 | 50 |
| Cc1cc(C)cc(/C=C(/Sc2ccc(Br)cc2)C(=O)c2ccc(Cl)cc2)c1 | 1 | 10 |
| Cc1ccc(S/C(=C/c2ccc(F)cc2C(F)(F)F)C(=O)c2ccc(Br)cc2)cc1 | 25 | 25 |
| Cc1ccc(S(=O)(=O)/C(=C/c2ccccc2F)C(=O)c2ccc(Cl)cc2)cc1 | 1 | 2.5 |
| Cc1ccc(S/C(=C/c2ccc(Cl)cc2Cl)C(=O)c2ccc(Cl)cc2)cc1 | 10 | 10 |

| Compound | GI50 [1] [µM] | GI50 [2] [µM] |
| --- | --- | --- |
| CCOc1ccc(/C=C(/SCc2ccc(Cl)c(Cl)c2)C(=O)c2ccc(Cl)cc2)cc1OC | 1 | 25 |
| O=C(/C(=C\c1ccc(Cl)cc1)SCc1ccc(Cl)cc1)c1ccc(Br)cc1 | 1 | 10 |
| Cc1cc(C)cc(/C=C(/SCc2ccc(Cl)cc2)C(=O)c2ccc(Cl)cc2)c1 | 10 | 10 |
| O=C(/C(=C\c1ccc(Cl)cc1)S(=O)(=O)c1ccc(Br)cc1)c1ccc(Br)cc1 | 50 | 50 |
| COc1cc(OC)c(/C=C(/SCc2ccc(F)cc2)C(=O)c2ccc(Br)cc2)c(OC)c1 | 1 | 1 |
| Cc1ccc(CS/C(=C/c2ccccc2Br)C(=O)c2ccc(Cl)cc2)cc1 | 10 | 10 |
| COc1ccc(/C=C(\C(=O)c2ccc(Br)cc2)S(=O)(=O)Cc2ccc(F)cc2)cc1 | 25 | 25 |
| O=C(/C(=C\c1ccc(O)c([N+](=O)[O-])c1)SCc1ccc(Cl)cc1)c1ccc(Cl)cc1 | 10 | 10 |
| O=C(/C(=C\c1ccc(O)cc1)SCc1ccc(F)cc1)c1ccc(Br)cc1 | 1 | 10 |
| COc1cc(OC)c(/C=C(/SCc2ccc(Cl)cc2Cl)C(=O)c2ccc(Cl)cc2)c(OC)c1 | 25 | 1 |
| Cc1ccc(CS/C(=C/c2cc([N+](=O)[O-])ccc2F)C(=O)c2ccc(Cl)cc2)cc1 | 1 | 1 |
| CN(C)c1ccc(/C=C(/SCc2ccc(Cl)cc2Cl)C(=O)c2ccc(Cl)cc2)cc1 | > 100 | 50 |
| O=C(/C(=C\OCc1ccccc1)S(=O)(=O)c1ccccc1Cl)c1ccc(Cl)cc1 | 1 | 1 |
| O=C(/C(=C\c1c(O)cc(O)cc1O)S(=O)(=O)c1ccccc1Br)c1ccc(Cl)cc1 | 50 | 50 |
| Cc1ccc(C)c(/C=C(/Sc2ccc(Br)cc2)C(=O)c2ccc(Cl)cc2)c1 | 10 | 10 |
| O=C(/C(=C\c1ccc(Cl)cc1)Sc1ccc(Cl)cc1)c1ccc(Cl)cc1 | 1 | 1 |
| O=C(/C(=C\c1ccc(Br)cc1)S(=O)(=O)Cc1ccc(F)cc1)c1ccc(Cl)cc1 | 50 | > 100 |
| COc1ccccc1/C=C(/Sc1ccc(Br)cc1)C(=O)c1ccc(Cl)cc1 | 10 | 10 |
| COc1ccc(C(=O)/C(=C\c2c(OC)cc(OC)cc2OC)Sc2ccc(F)cc2)cc1 | 50 | 50 |
| O=C(/C(=C\c1ccc(Cl)cc1)SCc1ccccc1Cl)c1ccc(Cl)cc1 | 1 | 12 |
| COc1cc(/C=C(/Sc2ccc(Br)cc2)C(=O)c2ccc(Br)cc2)ccc1O | 1 | 1 |
| COc1ccc(S/C(=C/c2ccc(Br)cc2)C(=O)c2ccc(Br)cc2)cc1 | 6 | 20 |
| COc1cc(OC)c(/C=C(/Sc2ccc(C)cc2)C(=O)c2ccc(Cl)cc2)c(OC)c1 | 25 | > 100 |
| Cc1ccc(/C=C(\C(=O)c2ccc(Cl)cc2)S(=O)(=O)Cc2ccc(Cl)cc2)s1 | 1 | 1 |
